Test results published in the M2OR odorant receptor database.
Where a chain is given by its changes, count along the chain named.

What was measured:
Conditions in all cases: stereoisomer not certain
OR5P3 (Homo sapiens) = biological target: T1, OR5P3 (Homo sapiens) (UniProt Q8WZ94)
T1 sequence (whole entry): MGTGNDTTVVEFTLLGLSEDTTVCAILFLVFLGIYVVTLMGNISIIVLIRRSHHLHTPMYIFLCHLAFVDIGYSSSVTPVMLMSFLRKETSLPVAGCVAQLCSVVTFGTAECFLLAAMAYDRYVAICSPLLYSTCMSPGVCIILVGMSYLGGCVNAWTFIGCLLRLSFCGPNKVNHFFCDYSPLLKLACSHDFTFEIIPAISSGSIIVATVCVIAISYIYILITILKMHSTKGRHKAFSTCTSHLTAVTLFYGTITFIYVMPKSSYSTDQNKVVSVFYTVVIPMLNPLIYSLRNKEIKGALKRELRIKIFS
In short: (§1)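 Each receptor–molecule pair is labelled responsive or non-responsive (inactive) according to whether the original authors judged the measured signal statistically different from baseline. The data were taken from the main text and supplementary material of published papers and checked for typos and inconsistencies. Assay methods differed by source, with transient luciferase assays in mammalian cell lines being common.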

OR5M8 (Homo sapiens) = biological target: T2, OR5M8 (Homo sapiens) (UniProt Q8NGP6)
T2 sequence (whole entry): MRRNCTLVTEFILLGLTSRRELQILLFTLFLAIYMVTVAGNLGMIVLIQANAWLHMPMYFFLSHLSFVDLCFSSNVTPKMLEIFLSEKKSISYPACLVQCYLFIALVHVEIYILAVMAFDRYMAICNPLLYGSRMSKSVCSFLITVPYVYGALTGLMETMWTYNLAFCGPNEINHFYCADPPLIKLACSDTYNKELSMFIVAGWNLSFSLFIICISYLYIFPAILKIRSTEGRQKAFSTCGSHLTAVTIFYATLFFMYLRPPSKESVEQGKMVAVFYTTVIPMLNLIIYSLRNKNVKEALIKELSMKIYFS
In short: as §1

OR5M9 (Homo sapiens) = biological target: T3, OR5M9 (Homo sapiens) (UniProt Q8NGP3)
T3 sequence (whole entry): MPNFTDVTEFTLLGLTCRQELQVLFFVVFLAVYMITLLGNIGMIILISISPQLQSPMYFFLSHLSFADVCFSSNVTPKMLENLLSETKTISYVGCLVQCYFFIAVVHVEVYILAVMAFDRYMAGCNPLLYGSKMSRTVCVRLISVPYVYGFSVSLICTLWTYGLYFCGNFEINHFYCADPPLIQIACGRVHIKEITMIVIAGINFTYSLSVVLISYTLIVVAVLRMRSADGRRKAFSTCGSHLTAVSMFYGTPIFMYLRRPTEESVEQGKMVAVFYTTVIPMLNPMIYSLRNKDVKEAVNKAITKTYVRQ
In short: as §1

OR5P2 (Homo sapiens) = biological target: T4, OR5P2 (Homo sapiens) (UniProt Q8WZ92)
T4 sequence (whole entry): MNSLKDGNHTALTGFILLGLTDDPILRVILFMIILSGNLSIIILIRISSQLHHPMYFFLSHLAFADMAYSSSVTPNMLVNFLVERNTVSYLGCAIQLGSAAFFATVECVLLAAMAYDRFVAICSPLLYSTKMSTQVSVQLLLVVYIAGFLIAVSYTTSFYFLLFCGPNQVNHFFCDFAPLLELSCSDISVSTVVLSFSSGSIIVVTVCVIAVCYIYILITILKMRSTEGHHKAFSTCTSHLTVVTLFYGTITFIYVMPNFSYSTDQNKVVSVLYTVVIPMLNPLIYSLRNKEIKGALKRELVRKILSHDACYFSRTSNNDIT
In short: as §1

OR5T1 (Homo sapiens) = biological target: T5, OR5T1 (Homo sapiens) (UniProt Q8NG75)
T5 sequence (whole entry): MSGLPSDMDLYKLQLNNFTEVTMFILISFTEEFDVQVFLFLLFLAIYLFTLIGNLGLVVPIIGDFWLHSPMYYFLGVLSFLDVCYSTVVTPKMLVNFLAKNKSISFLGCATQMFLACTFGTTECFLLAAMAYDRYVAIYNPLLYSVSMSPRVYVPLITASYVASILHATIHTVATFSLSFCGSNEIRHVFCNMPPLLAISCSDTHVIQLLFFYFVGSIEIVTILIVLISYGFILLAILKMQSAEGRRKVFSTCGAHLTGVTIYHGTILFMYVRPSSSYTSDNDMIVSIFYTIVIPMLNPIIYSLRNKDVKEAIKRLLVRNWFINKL
In short: as §1

OR5T2 (Homo sapiens) = biological target: T6, OR5T2 (Homo sapiens) (UniProt Q8NGG2)
T6 sequence (whole entry): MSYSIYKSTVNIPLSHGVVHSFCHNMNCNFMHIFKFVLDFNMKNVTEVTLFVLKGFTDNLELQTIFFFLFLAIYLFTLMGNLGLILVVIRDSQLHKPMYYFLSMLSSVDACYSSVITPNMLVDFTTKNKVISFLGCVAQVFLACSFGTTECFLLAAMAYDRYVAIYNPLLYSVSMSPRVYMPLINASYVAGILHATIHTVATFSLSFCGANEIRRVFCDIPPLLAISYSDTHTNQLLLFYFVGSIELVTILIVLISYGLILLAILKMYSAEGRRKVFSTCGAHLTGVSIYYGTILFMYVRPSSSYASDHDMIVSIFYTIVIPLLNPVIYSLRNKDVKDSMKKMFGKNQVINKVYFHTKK
In short: as §1

OR5T3 (Homo sapiens) = biological target: T7, OR5T3 (Homo sapiens) (UniProt Q8NGG3)
T7 sequence (whole entry): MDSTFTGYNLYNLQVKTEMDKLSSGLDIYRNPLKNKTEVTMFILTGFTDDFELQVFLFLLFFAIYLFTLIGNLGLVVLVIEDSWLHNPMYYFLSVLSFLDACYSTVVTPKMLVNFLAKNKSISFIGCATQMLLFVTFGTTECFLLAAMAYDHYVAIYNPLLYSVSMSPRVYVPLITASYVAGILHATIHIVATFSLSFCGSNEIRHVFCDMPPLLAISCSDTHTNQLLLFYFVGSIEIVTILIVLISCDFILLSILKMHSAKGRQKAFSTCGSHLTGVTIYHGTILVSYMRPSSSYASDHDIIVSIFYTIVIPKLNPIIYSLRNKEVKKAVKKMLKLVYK
In short: as §1

OR5V1 (Homo sapiens) = biological target: T8, OR5V1 (Homo sapiens) (UniProt Q9UGF6)
T8 sequence (whole entry): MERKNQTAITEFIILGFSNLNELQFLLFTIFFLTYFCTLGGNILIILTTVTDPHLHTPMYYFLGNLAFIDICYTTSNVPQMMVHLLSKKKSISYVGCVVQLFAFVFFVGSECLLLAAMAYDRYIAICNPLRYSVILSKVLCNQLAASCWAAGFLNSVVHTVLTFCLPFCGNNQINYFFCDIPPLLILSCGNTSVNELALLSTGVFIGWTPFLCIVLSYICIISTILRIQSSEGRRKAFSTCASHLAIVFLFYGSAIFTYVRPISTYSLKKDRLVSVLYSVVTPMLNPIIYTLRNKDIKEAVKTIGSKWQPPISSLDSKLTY
In short: as §1

OR5W2 (Homo sapiens) = biological target: T9, OR5W2 (Homo sapiens) (UniProt Q8NH69)
T9 sequence (whole entry): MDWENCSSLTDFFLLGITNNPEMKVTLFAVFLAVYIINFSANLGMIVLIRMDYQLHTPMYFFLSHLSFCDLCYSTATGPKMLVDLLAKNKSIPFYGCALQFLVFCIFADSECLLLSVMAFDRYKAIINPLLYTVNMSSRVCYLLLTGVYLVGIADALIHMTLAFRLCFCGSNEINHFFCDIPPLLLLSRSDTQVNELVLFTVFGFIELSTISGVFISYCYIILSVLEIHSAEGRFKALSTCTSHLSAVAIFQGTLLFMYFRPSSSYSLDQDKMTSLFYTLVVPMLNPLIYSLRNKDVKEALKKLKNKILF
In short: as §1

OR6A2 (Homo sapiens) = biological target: T10, OR6A2 (Homo sapiens) (UniProt O95222)
T10 sequence (whole entry): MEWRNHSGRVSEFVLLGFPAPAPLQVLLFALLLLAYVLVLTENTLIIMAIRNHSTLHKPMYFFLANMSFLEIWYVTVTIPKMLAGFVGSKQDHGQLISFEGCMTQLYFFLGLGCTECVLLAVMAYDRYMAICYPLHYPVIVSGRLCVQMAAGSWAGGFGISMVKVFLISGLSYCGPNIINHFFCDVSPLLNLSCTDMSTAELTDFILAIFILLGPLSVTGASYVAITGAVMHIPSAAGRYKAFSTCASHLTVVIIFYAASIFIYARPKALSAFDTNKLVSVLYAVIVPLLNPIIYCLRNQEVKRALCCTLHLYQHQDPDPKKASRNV
In short: as §1

OR6B1 (Homo sapiens) = biological target: T11, OR6B1 (Homo sapiens) (UniProt O95007)
T11 sequence (whole entry): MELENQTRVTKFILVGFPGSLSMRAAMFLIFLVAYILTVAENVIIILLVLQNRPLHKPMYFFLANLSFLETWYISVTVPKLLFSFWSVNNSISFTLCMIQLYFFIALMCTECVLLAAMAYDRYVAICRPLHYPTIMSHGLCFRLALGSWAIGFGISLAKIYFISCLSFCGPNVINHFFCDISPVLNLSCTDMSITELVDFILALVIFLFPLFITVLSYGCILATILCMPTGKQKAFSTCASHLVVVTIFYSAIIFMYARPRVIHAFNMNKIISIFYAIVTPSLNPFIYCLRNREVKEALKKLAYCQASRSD
In short: as §1

OR6B2 (Homo sapiens) = biological target: T12, OR6B2 (Homo sapiens) (UniProt Q6IFH4)
T12 sequence (whole entry): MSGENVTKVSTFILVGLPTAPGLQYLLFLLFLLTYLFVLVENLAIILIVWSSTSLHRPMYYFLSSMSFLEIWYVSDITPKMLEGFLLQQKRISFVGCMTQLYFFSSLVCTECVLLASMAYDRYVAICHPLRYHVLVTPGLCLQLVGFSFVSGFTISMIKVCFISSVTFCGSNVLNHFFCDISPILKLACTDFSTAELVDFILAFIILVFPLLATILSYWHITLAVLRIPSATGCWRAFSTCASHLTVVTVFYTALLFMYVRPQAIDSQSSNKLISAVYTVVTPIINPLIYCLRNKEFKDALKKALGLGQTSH
In short: as §1

OR5MA L2F C311H = system: T13, OR5MA L2F C311H
T13 sequence (whole entry): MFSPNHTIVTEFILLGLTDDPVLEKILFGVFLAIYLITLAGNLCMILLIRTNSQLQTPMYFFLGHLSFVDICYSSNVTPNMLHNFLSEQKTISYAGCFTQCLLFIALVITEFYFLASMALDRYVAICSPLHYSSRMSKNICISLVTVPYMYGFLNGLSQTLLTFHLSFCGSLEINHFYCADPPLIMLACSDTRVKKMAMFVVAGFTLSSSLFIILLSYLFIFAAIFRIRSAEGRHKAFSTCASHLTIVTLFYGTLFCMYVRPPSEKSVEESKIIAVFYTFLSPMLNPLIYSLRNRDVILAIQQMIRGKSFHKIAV
In short: as §1

OR5MA L2F Q54H C311H = system: T14, OR5MA L2F Q54H C311H
T14 sequence (whole entry): T13 sequence (whole entry) with Q54H
In short: as §1

OR5P3 L301R = system: T15, OR5P3 L301R
T15 sequence (whole entry): T1 sequence (whole entry) with L301R
In short: as §1

OR5R1 C122R S128G F184L = system: T16, OR5R1 C122R S128G F184L
T16 sequence (whole entry): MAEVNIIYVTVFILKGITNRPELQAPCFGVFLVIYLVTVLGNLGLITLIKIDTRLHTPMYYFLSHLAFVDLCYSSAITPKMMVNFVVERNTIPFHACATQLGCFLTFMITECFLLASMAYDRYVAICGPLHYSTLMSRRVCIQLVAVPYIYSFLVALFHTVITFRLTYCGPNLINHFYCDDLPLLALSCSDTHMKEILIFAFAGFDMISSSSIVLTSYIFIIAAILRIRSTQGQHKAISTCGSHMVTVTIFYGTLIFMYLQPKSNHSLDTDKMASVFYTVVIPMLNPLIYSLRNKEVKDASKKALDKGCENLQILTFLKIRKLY
In short: as §1

OR5T2 S4G = system: T17, OR5T2 S4G
T17 sequence (whole entry): T6 sequence (whole entry) with S4G
In short: as §1

OR5W2 R189C = system: T18, OR5W2 R189C
T18 sequence (whole entry): T9 sequence (whole entry) with R189C
In short: as §1

OR6A2 I50V = system: T19, OR6A2 I50V
T19 sequence (whole entry): T10 sequence (whole entry) with I50V
In short: as §1

OR6B2 R122C C179R = system: T20, OR6B2 R122C C179R
T20 sequence (whole entry): T12 sequence (whole entry) with R122C, C179R
In short: as §1

Measured: odorant receptor agonist call

CCCCCCCC(=O)[O-].[H+]
inactive: OR5P3 (Homo sapiens)

O=c1ccc2ccccc2o1
active: OR5P3 (Homo sapiens)

CCCCC(S)C(C)CO (stereo not drawn)
not listed: OR5MA L2F C311H | OR5MA L2F Q54H C311H | OR5P3 L301R | OR5R1 C122R S128G F184L | OR5T2 S4G | OR5W2 R189C | OR6A2 I50V | OR6B2 R122C C179R
inactive: all other assays above

CCC(S)C(C)CO (stereo not drawn)
not listed: OR5MA L2F C311H | OR5MA L2F Q54H C311H | OR5P3 L301R | OR5R1 C122R S128G F184L | OR5T2 S4G | OR5W2 R189C | OR6A2 I50V | OR6B2 R122C C179R
inactive: all other assays above

CC1=C(O)C(=O)OC1C (stereo not drawn)
inactive: all assays above

CCCCC(=O)CC
inactive: OR5P3 (Homo sapiens)

CCCCCCCCO
inactive: OR5P3 (Homo sapiens)

CCC1OC(C)=C(O)C1=O (stereo not drawn)
inactive: all assays above
